# PfGluPho inh: PfG6PD enzyme inhibitors, primary screen, biochemical, fluorescence intensity, uHTS. PfGluPho enzyme, NADPH resazurin-diaphorase fluorescence. inhibition, % at 20 µM. 350,000 tested, 0.78% active. AID 504690, 2011;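 active means inhibition reaching at least a set limit at 20 µM in the primary screen, cut at about 59% in these data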;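 further: 0% = DMSO wells with substrate and 100% = DMSO wells lacking glucose-6-phosphate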
# ATG4B inh: ATG4B protease inhibitors, primary screen, biochemical, fluorescence, uHTS | inhibition, % at 8.33 µM | Cysteine protease ATG4B (Homo sapiens), Q9Y4P1 | 340,000 tested, 0.51% active | ATG4B cleavage of LC3-PLA2, NBD-HPC fluorescence, 1 h; in the data active means inhibition above about 40%
# T cell modulator: modulators of CD8 T cell-vesicle binding, primary screen, mouse 2C CD8+ T cells, flow cytometry; response (vesicle binding), % at 7 µM; 2C CD8+ T cell-vesicle binding; stronger effect = lower value; 330,000 tested, 0.068% active;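 active means response, share of CD8 T cells binding vesicles, and their 90th percentile fluorescence all below set limits, cut at about 80% in these data, passing the limit was not always enough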;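 further: values below 100% mean blocked vesicle binding to the CD8+ T cells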
#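 incubation = binding step 1.5 h, 37 °C, antibody labelling 20 min, ice | test system = 2C mouse CD8+ T cells | read-out basis = percent CD8+ FL2 mean versus row control | controls = Peptide-free naked vesicles (low) and QL9 vesicles with 0.7% DMSO vehicle (high) | detection = flow cytometry of vesicle-bound cells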
# HKDC1 inhibitor: HKDC1 hexokinase inhibitors, primary screen, biochemical, fluorescence, uHTS. Q2TB90. recombinant HKDC1, G6PDH/diaphorase resazurin coupled fluorescence. inhibition, % at 20 µM. 340,000 tested, 0.16% active;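 active means inhibition above about 35% when tested at 20 µM, limit read from the data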;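 further: plate controls were DMSO wells with enzyme for no effect and DMSO wells lacking enzyme for full effect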
#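 System: Recombinant HKDC1 hexokinase | Amount: HKDC1 at 5 µg/mL | Reagent: Glucose with 1 mM ATP | Doses: Single 20 µM dose | Incubation: Reaction time 90 min, room temperature, protected from light | Signal: Coupled resazurin fluorescence, excitation 525 nm, emission 613 nm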
# PKA-R1A act: activators of PKA-R1A holoenzyme, primary screen, biochemical, fluorescence polarization, Cy5-IP20, bovine R1A, mouse PKAc. cAMP-dependent protein kinase type I-alpha regulatory subunit (Bos taurus) + …. PKA-R1A dissociation; scaled: DMSO 0%, 113 µM cGMP 100%. activation, % at 11.4 µM. 340,000 tested, 0.083% active. AID 504707, 2011;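 active means percent activation above the mean of all tested compounds plus 3 SD, cut at about 19% in these data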;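 further: higher means more PKAc released from R1A so a rise in polarization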
# PKA-R2B act: activators of PKA-R2B holoenzyme, primary screen, biochemical, fluorescence polarization, Cy5-IP20, human | cAMP-dependent protein kinase catalytic subunit beta (Homo sapiens) + cAMP-dependent … | PKA-R2B holoenzyme dissociation; R2B truncated from residue 108, S112A mutant; 0% DMSO only, 100% 113 µM cGMP | activation, % at 11.4 µM | 340,000 tested, 0.079% active | AID 504700, 2011;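 active means activation above a cutoff set at the mean over all compounds plus 3 SD, cut at about 18% in these data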;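 further: higher means more holoenzyme dissociation and a rise in polarization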
# Target sequence (P31323 whole entry, looked up, other chains not shown, the tested form may be a part): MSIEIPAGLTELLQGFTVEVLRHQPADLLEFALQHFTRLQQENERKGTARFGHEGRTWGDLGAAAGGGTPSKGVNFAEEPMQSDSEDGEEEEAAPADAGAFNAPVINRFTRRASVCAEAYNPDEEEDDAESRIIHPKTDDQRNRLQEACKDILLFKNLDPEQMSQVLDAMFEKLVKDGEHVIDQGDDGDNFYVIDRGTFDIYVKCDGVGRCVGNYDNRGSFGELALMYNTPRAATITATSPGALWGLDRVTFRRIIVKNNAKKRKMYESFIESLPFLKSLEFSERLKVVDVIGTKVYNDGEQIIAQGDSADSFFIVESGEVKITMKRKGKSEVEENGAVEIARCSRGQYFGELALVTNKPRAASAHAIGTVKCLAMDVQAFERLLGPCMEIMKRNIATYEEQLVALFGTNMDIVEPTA
# HKDC1 act conf2: HKDC1 hexokinase activators, confirmation, biochemical, single concentration. shares compounds with HKDC1 inhibitor. recombinant HKDC1, G6PDH/diaphorase resazurin fluorescence; stronger effect = lower value. inhibition, % at 20 µM. 740 tested, 14% active. AID 504708, 2011;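 active means inhibition at or below a set negative limit, negative inhibition meaning the enzyme was activated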
# Active calls of the source: *; i = inactive; / = no result given. Hits are enriched below; roughly 1.6% of the tested compounds scored in any of these assays.
SMILES,PfGluPho inh,ATG4B inh,T cell modulator,HKDC1 inhibitor,PKA-R1A act,PKA-R2B act,HKDC1 act conf2
CCOC(=O)N1C/C(=C\c2ccccc2)C(=O)/C(=C/c2ccccc2)C1,30.5,2.8,/,32.8,-5.5,-3.9,10.9
Cc1ccc(N2CCN(S(=O)(=O)c3nnc(NC(=O)c4ccccc4)s3)CC2)cc1,14.4,-3.9,782.2,-4.8,11.1,0.6,/
C=C(C)[C@@H](O)COc1c2ccoc2cc2oc(=O)ccc12,14.9,-5.3,307.1,1.4,-8.0,1.2,/
Cc1cc(C)c2cc(C)c3nnc(SCC(=O)NCc4ccc5c(c4)OCO5)n3c2c1,-5.5,-9.1,334.6,32.0,2.6,3.3,31.4
Cc1ccccc1-c1ccc2c(c1)O[C@@H](CN(C)C(=O)Nc1ccc(C(F)(F)F)cc1)[C@H](C)CN([C@@H](C)CO)S2(=O)=O,39.2,/,/,/,-13.5,-6.4,/
CC(CCCCCCCCC(=O)O)N(CCO)C(=O)OC(C)(C)C (stereo not drawn),-15.5,6.6,414.3,-3.1,-1.7,-7.6,/
C=CCCC(=O)N1C[C@H]2CON(C)[C@H]2C[C@H]1c1ccc(Br)cc1,1.7,/,/,/,-7.5,-17.4,/
CCCCN(CCCC)C(=S)N/N=C/c1c(C)[nH]n(-c2ccccc2)c1=O,3.8,-11.3,241.6,-40.6,2.0,-10.7,-65.0*
COc1cccc(-n2c(N)c(C(=O)Nc3c(C)n(C)n(-c4ccccc4)c3=O)c3nc4ccccc4nc32)c1,31.3,0.6,305.5,35.7*,-11.6,6.3,28.2
COC(=O)c1cccc(N2CCCC2=O)c1,-13.0,-1.4,394.4,-5.4,-0.7,-1.6,/
CC(C)Oc1ccc(CNC(=O)C2CCCN(S(=O)(=O)N3CCOCC3)C2)cc1 (stereo not drawn),-9.5,0.8,305.5,1.3,7.0,-0.3,/
Cc1ccc(S(=O)(=O)Nc2ccc(O)c3ccccc23)c(C)c1,39.6,-8.3,136.6,51.8*,1.8,5.5,24.9
COc1cccc(NC(=O)n2ncc3c(C)cccc32)c1,44.1,-4.3,207.6,-1.4,-17.8,3.9,/
O=C(c1ccccc1)c1nccc2ccccc12,3.1,-2.0,275.2,7.9,-3.4,-0.5,/
COc1cccc(C(=O)OCC(=O)NC2CCCc3ccccc32)c1O (stereo not drawn),-8.6,10.4,/,-0.5,-2.7,-0.5,/
CCC1=Nc2cc(C(=O)NCCN3CCOCC3)ccc2Sc2ccc(C)cc21,8.3,2.8,i,5.6,4.2,-15.3,/
O=C(NCCCN1CCOCC1)c1sc2cc(Cl)ccc2c1Cl,-10.8,5.1,i,-1.7,2.4,8.1,/
COc1ccc(OC)c(-c2nn(-c3ccccc3)cc2C(=O)NC2(C)CCS(=O)(=O)C2)c1 (stereo not drawn),7.0,/,/,/,4.6,0.9,/
Cc1ccc(CNC(=S)Nc2ccc(C)c([N+](=O)[O-])c2)cc1,0.0,7.7,220.1,-6.0,0.2,-16.5,/
COc1ccc2c(c1)-c1ccccc1S(=O)(=O)N(C)C2,50.6,-1.3,/,-2.3,-4.2,0.6,/
COc1ccc(N2CCN(C(=O)CSc3nnc4c(C)cc5c(C)cc(C)cc5n34)CC2)cc1,38.5,-11.7,425.7,42.9*,1.8,-6.8,19.2
O=C1C(N2CCOCC2)=C(n2nnc3ccccc32)C(=O)c2ccccc21,56.1,-5.3,118.7,43.3*,3.8,-12.6,54.8
Cc1ccc(N(CC(=O)NCC2CCCO2)S(=O)(=O)c2ccc(Cl)cc2)cc1C (stereo not drawn),5.8,-9.5,27.9,-6.2,0.2,9.3,/
CC[n+]1c(/C=C2\Sc3ccccc3N2C)ccc2cccc(C)c21,20.4,16.2,/,-40.2,-1.9,10.0,-37.8*
Cc1ccccc1OCCCN1C(=O)C(=O)c2cccc(C)c21,36.5,20.2,i,36.8*,-7.4,-0.5,-6.2
SMILES,PfGluPho inh,ATG4B inh,T cell modulator,HKDC1 inhibitor,PKA-R1A act,PKA-R2B act,HKDC1 act conf2
CCCCN1C(=O)C(CC(=O)NCc2cccc3ccccc23)CC(C(=O)N(C)C)=C1C (stereo not drawn),11.4,/,/,/,-7.9,-9.0,/
Cc1nc([N+](=O)[O-])c(Br)n1Cc1ccc(Cl)c(Cl)c1,6.0,-4.3,/,35.0,-12.0,-7.0,53.8
O=C1NN(c2cccc(Br)c2)C(=O)/C1=C/c1ccc(-c2cc([N+](=O)[O-])ccc2O)o1,5.7,18.5,422.0,61.6*,-1.2,0.3,-13.0
COc1ccc(OC(=O)N2C/C(=C/c3ccccc3)C(=O)/C(=C\c3ccccc3)C2)cc1,14.0,-1.8,/,36.4*,-7.1,-9.3,2.1
CCC[n+]1c2ccccc2cc2ccccc21,30.8,7.1,168.0,36.5*,0.9,-7.8,0.0
O=C(NCc1cccnc1)C1C2C=CC(C2)C1C(=O)Nc1cccc(C(F)(F)F)c1 (stereo not drawn),14.0,/,/,/,3.5,-11.3,/
Cc1ccc(S(=O)(=O)N(C)C)cc1NC(=O)COC(=O)Cc1ccsc1,13.5,-8.9,324.6,-1.2,-2.7,-14.4,/
CC(c1ccccc1)c1nnc(NC(=O)c2ccc3c(c2)OCO3)s1 (stereo not drawn),21.7,4.2,202.2,-5.5,2.4,2.2,/
COc1ccc([C@@H]2CC=C(C(=O)O)[C@H](c3ccc(F)cc3)N2S(=O)(=O)c2ccc(Cl)cc2)cc1,-11.3,0.8,602.2,0.2,-1.3,-5.9,/
Nc1nc(N2CCN(c3ccccn3)CC2)nc2ccccc12,-51.2,-0.6,156.7,-57.6,-11.1,-6.0,-44.1*
Oc1cc(CNC2CCCCC2)c(O)cc1CNC1CCCCC1,80.9*,0.6,/,33.6,-6.5,-9.8,32.5
O=C(CSc1nnc(-c2ccccc2)c2ccccc12)NCCN1C(=O)CSC1=O,3.5,1.9,267.4,3.9,-7.1,1.6,/
CCOc1ccc(S(=O)(=O)N2CCC(C(=O)NCc3ccncc3)CC2)cc1C,11.6,-3.1,193.4,-3.7,7.5,4.2,/
O=C(Sc1nnc(-c2ccccc2)o1)N1c2ccccc2Sc2ccccc21,27.3,1.1,292.9,37.2*,-8.1,-11.7,-8.9

# Screening results deposited in PubChem BioAssay by several laboratories.
